The source of these data is ChEMBL document CHEMBL1145391, “C-3 alkyl/arylalkyl-2,3-dideoxy hex-2-enopyranosides as antitubercular agents: synthesis, biological evaluation, and QSAR study” (J Med Chem, 2007).

As usually defined, the MIC is the lowest concentration that inhibits growth of the organism. Low readings indicate greater potency, high ones weaker potency.

Data set [1] concerns Mycobacterium tuberculosis. The data set is described as follows: Antitubercular activity against Mycobacterium tuberculosis H37Rv by agar dilution assay. The data set is classed as functional. A digest of the protocol:
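Compounds 2-fold serially diluted into 7H10 agar tubes. H37Rv inoculum taken from fresh Lowenstein-Jensen slants, adjusted to 1 mg/mL wet weight in 0.05% Tween 80 saline, then diluted 10^-2 (about 10⁷ cfu/mL) and spotted onto the agar. Incubated at 37 °C; final read at 30 days. MIC is the lowest concentration giving complete growth inhibition per spot. Ofloxacin was the standard.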
Background: In agar dilution, organisms are placed on agar that contains the substance at set levels.

Data set [2] relates to Vero. The data set is described as follows: Cytotoxicity against Vero cells at 100 ug/mL after 72 hrs by MTT assay. The following applies: chlorocebus sabaeus. Format: cell-based. A digest of the protocol: (§1)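 VERO cells (from ATCC, maintained in-house) were seeded and grown at 37 °C in 5% CO₂/95% air. They were then exposed to the compound at 25, 50 and 100 µg/mL for 72 h.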
In general terms: Formazan colour is commonly taken as a measure of viable cells.

Data set [3] relates to J774.A1. The experiment in a line: Cytotoxicity against mouse […] cells at 12.5 ug/mL. The data set is classed as cell-based.
Data set [4] concerns J774.A1. The experiment in a line: Cytotoxicity against mouse […] cells at 25 ug/mL. Format: cell-based.
In data set [5] the test system is J774.A1. The data set is described as follows: Cytotoxicity against mouse […] cells at 50 ug/mL. The data set is classed as cell-based.
Data set [6] relates to Mycobacterium tuberculosis. The experiment in a line: Antitubercular activity against Mycobacterium tuberculosis H37Rv at 50 ug/mL by agar dilution assay. The data set is classed as functional, organism-based.
The test system of data set [7] is Vero. The experiment in a line: Cytotoxicity against Vero cells at 25 ug/mL after 72 hrs by MTT assay. The note with it: chlorocebus sabaeus. The data set is classed as cell-based. A digest of the protocol:
as §1

In brackets after ≈: the same amount, converted by molar mass. Activity calls are given as the source filed them. The rule behind the calls is not given here.

On to `CC(C)O[C@@H]1C=C([C@H](O)c2ccc([N+](=O)[O-])cc2)C(=O)[C@@H](COC(=O)C(C)(C)C)O1`, for which 50 µg/mL (≈ 119 µM) was the least that counted as inhibitory in data set [1] (MIC). For `CC(C)O[C@@H]1C=C([C@H](O)c2ccc(C#N)cc2)C(=O)[C@@H](COC(=O)c2ccc([N+](=O)[O-])cc2)O1`, the MIC in data set [1] is 25 µg/mL (≈ 53.6 µM). In the case of `CC(C)O[C@@H]1C=C([C@H](O)c2ccc(C(F)(F)F)cc2)C(=O)[C@@H](COC(=O)c2ccc([N+](=O)[O-])cc2)O1`, in data set [1], 25 µg/mL (≈ 49.1 µM) was the least that counted as inhibitory (MIC). `CC(C)O[C@@H]1C=C([C@H](O)c2cccc([N+](=O)[O-])c2)C(=O)[C@@H](COC(=O)C(C)(C)C)O1` came in with a minimal inhibitory concentration (MIC) in data set [1] of 50 µg/mL (≈ 119 µM). Against the preceding molecule, the MIC is about 2-fold higher. `CCC[C@@H](O)C1=C[C@@H](OC(C)C)O[C@H](COC(=O)c2ccc([N+](=O)[O-])cc2)C1=O` registered an MIC in data set [1] of 25 µg/mL (≈ 61.4 µM).

`CC(C)O[C@@H]1C=C([C@H](O)c2ccc(C#N)cc2)C(=O)[C@@H](COC(=O)C(C)(C)C)O1` had an MIC in data set [1] of 3.12 µg/mL (≈ 7.77 µM). Further, the Activity result in the data set on Vero [2], in the data set with J774.A1 [3], with J774.A1 [4] and in the data set on J774.A1 [5] was “Non-toxic” in each case. `CC(C)O[C@@H]1C=C([C@H](O)c2ccc(C#N)cc2)[C@H](O)[C@@H](COC(=O)C(C)(C)C)O1`: in data set [6], the outcome was inactive. For the molecule `CC(C)O[C@@H]1C=C([C@H](O)c2ccccc2[N+](=O)[O-])[C@H](O)[C@@H](COC(=O)C(C)(C)C)O1`, the MIC in data set [1] came to 25 µg/mL (≈ 59 µM).

Molecule `CCC[C@@H](O)C1=C[C@@H](OC(C)C)O[C@H](COC(=O)C(C)(C)C)C1=O` returned an MIC in data set [1] of 25 µg/mL (≈ 73 µM).

In turn, `CC(C)O[C@@H]1C=C([C@H](O)c2ccc(F)cc2)[C@H](O)[C@@H](COC(=O)C(C)(C)C)O1` yielded an MIC in data set [1] of 25 µg/mL (≈ 63.1 µM).

`CC(C)O[C@@H]1C=C([C@H](O)c2ccc([N+](=O)[O-])cc2)C(=O)[C@@H](COC(=O)c2ccc([N+](=O)[O-])cc2)O1` registered an MIC in data set [1] of 25 µg/mL (≈ 51.4 µM).

With `CCCCCCCCC[C@@H](O)C1=C[C@@H](OC(C)C)O[C@H](COC(=O)C(C)(C)C)C1=O`, the MIC in data set [1] came to 6.25 µg/mL (≈ 14.7 µM). Besides, the Activity entry is “Toxic” with Vero [7], “Non-toxic” in the data set on J774.A1 [3], “Non-toxic” in the data set on J774.A1 [4] and “Non-toxic” in the data set on J774.A1 [5].

For the molecule `CC(C)O[C@@H]1C=C([C@H](O)c2ccc(C(F)(F)F)cc2)[C@H](O)[C@@H](COC(=O)C(C)(C)C)O1`, in data set [1], the MIC came out at 25 µg/mL (≈ 56 µM). For `CC(C)O[C@@H]1C=C([C@H](O)c2ccc(F)cc2)C(=O)[C@@H](COC(=O)C(C)(C)C)O1`, the result in data set [6] was inactive.

`CC(C)O[C@@H]1C=C([C@H](O)c2ccc(C(F)(F)F)cc2)[C@H](O)[C@@H](COC(=O)c2ccc([N+](=O)[O-])cc2)O1` yielded an MIC in data set [1] of 25 µg/mL (≈ 48.9 µM). On to `CC(C)O[C@@H]1C=C([C@H](O)c2ccc(C(F)(F)F)cc2)C(=O)[C@@H](COC(=O)C(C)(C)C)O1`, for which 50 µg/mL (≈ 112 µM) was the least that counted as inhibitory in data set [1] (MIC). The molecule `CC(=O)OC[C@H]1O[C@H](OC(C)C)C=C([C@H](O)c2ccc([N+](=O)[O-])cc2)C1=O` came in with an MIC in data set [1] of 1.56 µg/mL (≈ 4.11 µM). Besides, the Activity entry in the data set with Vero [7] is “Toxic”; with J774.A1 [3], “Non-toxic”; with J774.A1 [4] it was “Non-toxic”; with J774.A1 [5] it was “Non-toxic”.

In turn, `CCCCCCCCC[C@@H](O)C1=C[C@@H](OC(C)C)O[C@H](COC(=O)c2ccc([N+](=O)[O-])cc2)[C@H]1O` had an MIC in data set [1] of 25 µg/mL (≈ 50.6 µM). As to `CC(C)O[C@@H]1C=C([C@H](O)c2cccc([N+](=O)[O-])c2)[C@H](O)[C@@H](COC(=O)C(C)(C)C)O1`, in data set [1], the MIC was determined as 25 µg/mL (≈ 59 µM).

For the molecule `CC(=O)OC[C@H]1O[C@H](OC(C)C)C=C([C@H](O)c2ccc([N+](=O)[O-])cc2)[C@@H]1O`, in data set [1], inhibition of growth (MIC) required 25 µg/mL (≈ 65.6 µM). Still for that read-out and setting: next, `CCCCCCCCC[C@@H](O)C1=C[C@@H](OC(C)C)O[C@H](COC(=O)c2ccc([N+](=O)[O-])cc2)C1=O`: 25 µg/mL (≈ 50.9 µM). `CC(C)O[C@@H]1C=C([C@H](O)c2ccc([N+](=O)[O-])cc2)[C@H](O)[C@@H](COC(=O)C(C)(C)C)O1`: the result in data set [6] was inactive. Turning to `CCCCCCCCC[C@@H](O)C1=C[C@@H](OC(C)C)O[C@H](COC(=O)C(C)(C)C)[C@H]1O`, it took 1.56 µg/mL (≈ 3.64 µM) to inhibit growth in data set [1] (MIC). Besides, the Activity result in the data set with Vero [7] was “Toxic”; in the data set with J774.A1 [3] it was “Non-toxic”; in the data set with J774.A1 [4], “Non-toxic”; in the data set on J774.A1 [5], “Non-toxic”.

With `CC(C)O[C@@H]1C=C([C@H](O)c2ccc([N+](=O)[O-])cc2)[C@H](O)[C@@H](COC(=O)c2ccc([N+](=O)[O-])cc2)O1`, the MIC in data set [1] worked out at 25 µg/mL (≈ 51.2 µM). Still for that read-out and setting: for `CC(C)O[C@@H]1C=C([C@H](O)c2ccccc2[N+](=O)[O-])C(=O)[C@@H](COC(=O)C(C)(C)C)O1` the value was 50 µg/mL (≈ 119 µM).

Turning to `CC(C)O[C@@H]1C=C([C@H](O)c2ccc(F)cc2)C(=O)[C@@H](COC(=O)c2ccc([N+](=O)[O-])cc2)O1`, the MIC in data set [1] came to 25 µg/mL (≈ 54.4 µM).
